In the library only some 8.7% were active in any assay of this set; here they are far more common.
tolC growth inh = E. coli tolC mutant growth inhibition; E. coli BW25113 tolC mutant growth, OD615; growth inhibition, % at 10 µM (by protocol); hit rate 2.2% among 65,000;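 active = growth inhibition at or above a cutoff equal to the mean over every tested compound plus 3 SD, cut at about 60% in these data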;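 also: growth measured after 20 h incubation at 37 °C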
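signal = optical density read at 615 nm | test system = E. coli ΔtolC::kan strain BW25113 | timing = 20 h compound exposure of bacteria at 37 °C | buffer or medium = LB medium plus 50 µg/mL kanamycin | compound dosing = 10 µM final, single dose | evaluation = % inhibition of E. coli growth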
PTK2B oligo ant = antagonists of human Pyk2 oligomerization. Q293 cells, Pyk2 FERM NanoBiT luminescence; stronger effect = lower value. z-score (the deposit names both 25 µM and 10 µM). hit rate 0.83% among 99,000. AID 1347419;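 active = Z-score of -3 or lower, scaled per plate to the spread of control and sample wells; inactive = z-score above -3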;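 also: negative z-score means lost luminescence so less FERM oligomerization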
Target sequence (Q14289 whole entry, looked up): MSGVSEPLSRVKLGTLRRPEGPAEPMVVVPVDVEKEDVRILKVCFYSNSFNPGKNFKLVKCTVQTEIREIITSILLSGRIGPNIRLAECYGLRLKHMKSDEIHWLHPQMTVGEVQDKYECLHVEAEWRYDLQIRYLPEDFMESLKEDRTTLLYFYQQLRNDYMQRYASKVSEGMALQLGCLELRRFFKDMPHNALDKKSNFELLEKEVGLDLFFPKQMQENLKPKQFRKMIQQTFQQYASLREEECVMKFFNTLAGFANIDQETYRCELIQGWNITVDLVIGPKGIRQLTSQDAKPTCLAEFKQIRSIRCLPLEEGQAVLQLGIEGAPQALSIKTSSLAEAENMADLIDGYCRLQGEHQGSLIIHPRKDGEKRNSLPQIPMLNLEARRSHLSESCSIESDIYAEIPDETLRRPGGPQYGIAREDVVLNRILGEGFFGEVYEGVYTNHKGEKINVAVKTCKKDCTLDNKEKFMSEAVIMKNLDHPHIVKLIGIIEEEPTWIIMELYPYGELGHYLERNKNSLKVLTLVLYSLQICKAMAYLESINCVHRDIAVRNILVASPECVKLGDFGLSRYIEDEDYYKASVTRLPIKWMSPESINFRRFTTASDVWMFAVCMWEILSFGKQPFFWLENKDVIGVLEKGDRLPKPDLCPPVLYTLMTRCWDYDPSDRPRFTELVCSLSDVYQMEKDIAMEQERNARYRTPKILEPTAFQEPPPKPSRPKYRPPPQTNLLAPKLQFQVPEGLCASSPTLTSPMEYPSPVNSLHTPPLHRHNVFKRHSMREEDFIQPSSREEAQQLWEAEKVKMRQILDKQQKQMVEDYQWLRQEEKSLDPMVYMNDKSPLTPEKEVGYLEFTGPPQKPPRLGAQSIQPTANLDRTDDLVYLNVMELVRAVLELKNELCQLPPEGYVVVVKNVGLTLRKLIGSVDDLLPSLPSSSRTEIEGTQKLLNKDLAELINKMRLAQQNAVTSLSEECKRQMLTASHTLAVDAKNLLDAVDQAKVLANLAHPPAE
Cav3 T inh = inhibitors of human Cav3.2 T-type calcium channel; O95180; Cav3.2-expressing cells, Fluo-4 calcium fluorescence FDSS; stronger effect = lower value; B-score at 10 µM; hit rate 4% among 100,000;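 active = single-dose well whose peak fluorescence ratio is a statistical outlier from its plate by either plate-standardised score or position-corrected B-score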
PostGolgi yeast = growth inhibition of a yeast mutant, post-Golgi transport screen; inhibition, % at 10 µM; post-Golgi transport phenotypic cell assay; hit rate 0.9% among 98,000;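 also: yeast cells grown in 1536-well plates; yeast grown about 18 h at 30C before absorbance read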
Ecoli WT expand = growth inhibitors of E. coli BW25113 wild type; OD600 absorbance; growth inhibition, % at 100 µM; hit rate 0.15% among 98,000;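 active = growth inhibition above about 50% at one test dose, limit read from the data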;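 also: growth measured after 20 h incubation at 37 °C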
PostGolgi ctrl = inhibits growth of the yeast control strain; efflux-deficient yeast background strain, growth absorbance A615, 16 h; inhibition, % at 10 µM; hit rate 5% among 98,000; AID 738
The depositor's hits bear a star; / = no result given. Rule as the data show it, unless noted: active = inhibition above about 30%; inactive = the rest.

SMILES	tolC growth inh	PTK2B oligo ant	Cav3 T inh	PostGolgi yeast	Ecoli WT expand	PostGolgi ctrl
O=C(CSC1CC(=O)N(CCc2ccccc2)C1=O)Nc1ccc(Br)cc1 (configuration not stated)	/	-0.31	-4.8*	-1	-1	6
Cc1ccc(S(=O)(=O)N2CCN(c3ccc4nnc(-c5ccccc5)n4n3)CC2)cc1	/	/	2.1	-10	1	34*
Cc1nn(C)c(Oc2ccccc2)c1CCNS(=O)(=O)c1ccccc1	/	0.48	-0.84	-21	8	38*
CCOC(=O)CSC1=C(C#N)C(c2ccc3c(c2)OCO3)CC(=O)N1 (configuration not stated)	-6	0.67	1.1	0	5	0
O=C(Nc1cccc(-c2nc3ncccc3o2)c1)c1cc2ccccc2o1	11	-2	-1.5	11	-11	35*
COc1ccc(-c2cc(C(=O)N3CCN(Cc4ccccc4)CC3)no2)cc1OC	28	-1.1	1	-2	-13	17
Cc1ccc(NC(=O)NCc2ccc3c(c2)OCO3)cc1	/	0.13	-0.035	-5	5	14
O=C(CSc1nc(Nc2ccccc2)nc(N2CCOCC2)n1)Nc1ccc([N+](=O)[O-])cc1	/	-1.8	-3.6	44*	5	17
COc1ccc(OCCCC(=O)Nc2cccc([N+](=O)[O-])c2)cc1	/	1.1	/	/	/	/
Cc1nnc(-c2cccc(Br)c2)c2cn(-c3ccccc3Cl)nc12	/	0.29	-1.1	102*	6	27
Cc1ccc(OCc2nnc(SCC(=O)c3ccccc3)n2Cc2ccco2)cc1	40	-0.56	-4.5*	0	-9	18
Cc1ccc(SCCNS(=O)(=O)c2ccc3c(c2)OCCO3)cc1	74*	-0.56	-6.9*	0	-27	46*
NC(=O)C1(N2CCCCC2)CCN(C(=O)CSc2nc3ccccc3s2)CC1	10	-0.06	/	-5	5	-6
O=C(OCn1nnc2ccccc2c1=O)C1COc2ccccc2O1 (configuration not stated)	-16	0.38	0.43	-3	-7	2
COCCNC(=O)CN(C(=O)CCC(=O)Nc1cc(C)on1)c1cccc(C)c1C	8	-0.51	0.85	-3	-1	-2
Cc1noc(C)c1CSc1nnnn1-c1ccc(Cl)cc1	2	-0.12	0.5	18	0	30*
CCN(c1ccccc1)S(=O)(=O)c1cnc[nH]1	-22	1	0.07	1	0	0
Cc1cccc(C)c1OC1(c2ccccc2)OC(=O)c2ccccc21 (configuration not stated)	/	-1.4	-6.6*	-14	-6	15
CCOc1ccc(C(CC(=O)O)NC(=O)c2ccco2)cc1OC (configuration not stated)	-15	0.28	0.15	6	-3	-5
CC(Sc1nnc(-c2cccs2)n1-c1ccccc1)C(=O)NCc1ccc2c(c1)OCO2 (configuration not stated)	/	-1.8	-0.16	16	-8	6
CCOC(=O)N1CCC(NC(=O)c2ccc3c(Cl)c4c(nc3c2)CCCC4)CC1	/	/	-3.1	/	/	/
O=C(CSc1ccccc1C(=O)O)NCc1ccco1	-18	1.1	0.75	5	-6	6
C=CCn1c2ccccc2c2nnc(SC(CC)C(=O)Nc3sc4c(c3C#N)CCCC4)nc21 (configuration not stated)	/	-1.7	-2.8	-12	-12	3
O=C1c2cccc3c(N4CCCCC4)ccc(c23)C(=O)N1c1ccccn1	16	0.09	-6.9*	-2	1	18
Cc1sc(NC(=O)CN2CCOCC2)c(C(=O)c2ccccc2)c1C	/	0.26	-0.22	35*	4	7
SMILES	tolC growth inh	PTK2B oligo ant	Cav3 T inh	PostGolgi yeast	Ecoli WT expand	PostGolgi ctrl
O=C1CC(N2CCN(Cc3ccc4c(c3)OCO4)CC2)C(=O)N1c1ccccc1 (configuration not stated)	-2	0.17	1.9	0	0	40*
C/C=C\C=C\C(=O)Nc1cccc(C2=NOC3(C2)C[C@@H](C(N)=O)N(C(=O)C(c2ccccc2)c2ccccc2)C3)c1 (some centres not stated)	/	/	-0.011	/	/	/
COc1ccc2c(c1)CCc1c(C(=O)Nc3cc(C)n(Cc4ccc(Cl)cc4)n3)noc1-2	8	1	0.58	0	-9	0
Cc1ccc(S(=O)(=O)NCC(=O)N(CC(=O)NCc2ccco2)Cc2ccc3c(c2)OCO3)cc1	1	-0.29	-5.1*	9	-3	-6
Cc1ccc(NC(=S)NCc2cccnc2)cc1	/	0.22	0.2	0	24	5
COc1ccc(-n2c(C)cc(C(=O)Cn3nnc4ccccc4c3=O)c2C)cc1	18	-0.59	-1.9	-3	-2	23
Cc1ccc(C)c(NC(=O)c2ncn[nH]2)c1	/	0.52	-4.2*	4	0	-2
CCOC(=O)c1c(-c2cccs2)csc1NC(=O)CN(CC)CC	/	-3.6*	-4.5	15	8	9

High-throughput results deposited in PubChem BioAssay by several laboratories.
